Sampled rows, rich in hits. Any-hit rate of the full collection: about 3.5%.
Cneo AK release: causes C. neoformans cell lysis | adenylate kinase release luminescence, 4 h; normalised: neutral wells 0, clomiphene wells 100 | lysis activity, % at 15 µM | 360,000 compounds, 0.2% hits;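 active = mean lysis activity across replicates of at least 80%, whatever share of replicates individually reach that level; inactive = mean lysis activity below 80%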
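Material – Cryptococcus neoformans yeast cells · Quantity – 5 × 10^6 yeast cells/mL · Buffer or medium – YPD medium · Compound – single dose · Timing – 4 h static compound exposure, 37 °C, read 1 h post-reagent · Signal – adenylate kinase release luminescence · Read-out basis – lysis from increased AK signal · Benchmarks – Clomiphene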
Env fusion inh: inhibitors of HIV Env-mediated cell fusion; 360,000 compounds, 1.1% hits; HeLa-JRFL Env/CEM21 cell fusion, luciferase; AID 651610; inhibition, % at 12.3 µM;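 active = mean replicate inhibition score of at least 50 and every replicate individually at or above 50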;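 note: 0% = plate neutral controls and 100% = maraviroc near 300 nM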
PGC1a acetyl inh: lowers PGC1a acetylation signal in U2OS cells | 350,000 compounds, 0.17% hits | inhibition, % at 15.6 µM | AlphaScreen anti-acetyl-lysine; with virally co-expressed GCN5 acetyltransferase | AID 651687;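 active = every replicate shows inhibition of at least 40%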;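 note: 0% = neutral control wells and 100% = positive control wells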
FGF22 binding: FGF22 (human) thermal shift binding; 340,000 compounds, 1.5% hits; recombinant FGF22 thermal shift, SYPRO orange fluorescence; percent of sucrose octasulfate shift, DMSO zero; activity (Tm shift, normalised), % at 9.99 µM;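 active = mean Tm shift, scaled 0 neutral to 100 positive control, at about 1.3% or above, every replicate too, limit read from the data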
Target sequence (Q9HCT0 whole entry, looked up): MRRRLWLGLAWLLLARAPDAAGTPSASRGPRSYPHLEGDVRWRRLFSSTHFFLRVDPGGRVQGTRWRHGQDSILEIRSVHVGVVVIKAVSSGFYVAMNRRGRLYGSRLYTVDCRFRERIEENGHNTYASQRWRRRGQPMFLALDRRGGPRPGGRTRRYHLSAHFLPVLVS
rRNA inh HTS: inhibits bacterial ribosomal RNA function over humanized ribosomes; 350,000 compounds, 1.6% hits; GFP signal change (wild-type ribosome), % (concentration not given with the values); E. coli WT GFP vs humanized-ribosome RFP mutants, fluorescence, 24 h; active compounds read low; DMSO median 0, no signal -100; AID 720706;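 active = significant combined selectivity score with lowered wild-type GFP, culture density cut under 30%, mutant RFP and density less affected; inactive = any of these conditions unmet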
ERAP1 HTS inh: inhibitors of human ERAP1 aminopeptidase | Q9NZ08 | recombinant ERAP1, Leu-AMC fluorescence, 60 min | inhibition, % at 10.7 µM | 340,000 compounds, 0.15% hits;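 active = mean replicate inhibition of at least 30%, or all replicates individually reaching that 30% level; inactive = mean below 30% and not every replicate reaching it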;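 note: 0% = neutral control wells and 100% = L-leucinethiol positive control wells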
The depositor's hits bear a star; [ ] = remark or other dose.

Screening Cc1ccc(NS(=O)(=O)c2cccs2)c(C)c1 returned Cneo AK release -1, Env fusion inh -4, FGF22 binding 0, rRNA inh HTS 4 and ERAP1 HTS inh -3.
`CCOc1ccc(N2C(=O)/C(=C\c3ccc(O)c(OC)c3)S(=O)(=O)C2c2cccc([N+](=O)[O-])c2)cc1` (stereo unspecified) gave Cneo AK release 1, Env fusion inh -5, PGC1a acetyl inh 6, FGF22 binding 44*, rRNA inh HTS 11 and ERAP1 HTS inh 5.
For CC(=O)N1[C@@H]2c3ccc(/C=C/c4ccccc4)c(=O)n3C[C@H]1[C@H](CO)[C@H]2C(=O)N1CCOCC1 the results were PGC1a acetyl inh 9, rRNA inh HTS 0 and ERAP1 HTS inh 88*.
For COC(=O)C1(C(=O)OC)C[C@H](c2ccc(OC)cc2)N(Cc2ccccc2OC)[C@@H]1c1ccccc1 the results were Env fusion inh 85*, FGF22 binding 0 and rRNA inh HTS 24.
`CCOC(=O)C1=C(C)Nc2ccccc2N=C1NC(=O)Cc1ccc(OC)cc1` gave Cneo AK release 0 and PGC1a acetyl inh -4.
Screening Cc1sc(N(C(=O)CCc2ccccc2)c2ccc(C(=O)O)cc2)nc1-c1ccccc1 returned Env fusion inh -7, PGC1a acetyl inh 0, FGF22 binding 1, rRNA inh HTS 5 and ERAP1 HTS inh 7.
`CSc1nc(C(=O)N2CCc3c([nH]c4ccccc34)C2c2ccccn2)cs1` (stereo unspecified) gave Cneo AK release 4, Env fusion inh -10, PGC1a acetyl inh -4, FGF22 binding 0, rRNA inh HTS -22 and ERAP1 HTS inh 0.
CCCc1cc(=O)oc2c(CN(CC)CC)c(O)c(Cl)cc12 was read as Cneo AK release 0, Env fusion inh 6, PGC1a acetyl inh -2, FGF22 binding 0, rRNA inh HTS 4 and ERAP1 HTS inh 189*.
Cc1cc(/C=N/n2cnnc2)c(C)n1-c1ccc(OCc2ccc(F)cc2)cc1 was read as Cneo AK release -27, Env fusion inh 66* and PGC1a acetyl inh 7.
Screening N#C/C(=C\c1ccc(N2CCCCC2)o1)C(=O)Nc1cccc(Br)c1 returned Env fusion inh -66.
COc1ccc(-c2coc3c(C(=O)NCc4ccc(C(F)(F)F)cc4)cccc23)c(C)c1 was read as Cneo AK release -7, Env fusion inh 67*, PGC1a acetyl inh -12, FGF22 binding 0, rRNA inh HTS 7 and ERAP1 HTS inh -3.
OCCCN=C1CCCc2c1[nH]c1ccc(Cl)cc21 was read as Env fusion inh 57*, FGF22 binding 0 and rRNA inh HTS -15.
COc1ccc2c3c(n(C)c2c1)[C@H](CO)NCC31CN(C(=O)Nc2ccccc2F)C1 was read as PGC1a acetyl inh -7, FGF22 binding 0, rRNA inh HTS 1 and ERAP1 HTS inh -1.
For CCOP(=O)(OCC)c1nc(-c2cccc3ccccc23)oc1NCCc1ccc(OC)cc1 the results were Cneo AK release 1, Env fusion inh 63*, PGC1a acetyl inh 4, FGF22 binding 0, rRNA inh HTS 9 and ERAP1 HTS inh 1.
Screening CCCOc1ccc(N2C(=O)CC(SC(=NCC)NCC)C2=O)cc1 (stereo unspecified) returned Env fusion inh 7.
`COc1ccc([C@H]2/C=C\CN(C(=O)C3CC3)[C@@H](C)C(=O)N2Cc2ccc(F)cc2)cc1` gave Cneo AK release 1, Env fusion inh 70*, PGC1a acetyl inh -4, FGF22 binding 0, rRNA inh HTS -10 and ERAP1 HTS inh -2.
For CN(C)c1ccc(C=C2SC(=S)NC2=O)cc1 the results were Cneo AK release 4, Env fusion inh -21, PGC1a acetyl inh 51*, FGF22 binding 0, rRNA inh HTS 6 and ERAP1 HTS inh -2.
Cc1cc2c(=Cc3ccc(N(C)C)cc3)c3ccccc3n2[n+]1C was read as Env fusion inh 35, FGF22 binding 0, rRNA inh HTS -48 and ERAP1 HTS inh 7.
`CCOC(=O)Nc1ccc(C(=O)/C=C/c2ccccc2)cc1` gave Cneo AK release -4, Env fusion inh -62, PGC1a acetyl inh 48, FGF22 binding 0, rRNA inh HTS -26* and ERAP1 HTS inh 3.
Screening Cn1c(SCC(=O)N2CCN(c3ccccc3)CC2)nnc1-c1ccncc1 returned Cneo AK release 0 and PGC1a acetyl inh 6.
For Nc1nn(-c2ccccc2)c2ccc([N+](=O)[O-])cc12 the results were Cneo AK release -1, Env fusion inh 4, FGF22 binding 0, rRNA inh HTS -21* and ERAP1 HTS inh -1.
`O=C(Cc1c(F)cccc1Cl)OCC(=O)N1CCN(c2ccccc2)CC1` gave Cneo AK release -1, Env fusion inh -4, PGC1a acetyl inh -21, FGF22 binding 0, rRNA inh HTS -21* and ERAP1 HTS inh -1.
Screening Cc1ccc(C)c(OCC(=O)Nc2c(C)n(C)n(-c3ccccc3)c2=O)c1 returned Cneo AK release 0, Env fusion inh -6, PGC1a acetyl inh 3, FGF22 binding 0, rRNA inh HTS 19 and ERAP1 HTS inh -3.
`COc1ccc(/C=C/C(=O)Nc2ccc(NC(C)=O)cc2)cc1S(=O)(=O)N1CCOCC1` gave Cneo AK release -9, Env fusion inh 1, PGC1a acetyl inh -2, FGF22 binding 0, rRNA inh HTS -5 and ERAP1 HTS inh 0.
Screening COc1ccc(OC)c(C(=O)COC(=O)c2ccc([N+](=O)[O-])o2)c1 returned Cneo AK release -2, FGF22 binding 0, rRNA inh HTS -20* and ERAP1 HTS inh -2.
O=C(Cc1ccccc1[N+](=O)[O-])OCN1C(=O)c2ccccc2C1=O was read as Cneo AK release 0, Env fusion inh -101, FGF22 binding 0, rRNA inh HTS 2 and ERAP1 HTS inh 0.
For O=C(O)C1C(c2ccccc2)c2ccccc2C(O)C1CO (stereo unspecified) the results were Cneo AK release 2, Env fusion inh -11, PGC1a acetyl inh -5, FGF22 binding 43*, rRNA inh HTS 4 and ERAP1 HTS inh -3.
Screening CSc1ncccc1C(=O)NCCc1ccccc1 returned Cneo AK release 0, Env fusion inh -3, PGC1a acetyl inh 8, FGF22 binding 43*, rRNA inh HTS 9 and ERAP1 HTS inh 3.
`CN(c1ccccc1)S(=O)(=O)c1cccc(NC(=O)c2ccncc2)c1` gave Env fusion inh 9, FGF22 binding 0, rRNA inh HTS -15 and ERAP1 HTS inh -3.
For O=Nc1nc2ncccn2c1-c1ccccc1 the results were Env fusion inh 15, FGF22 binding 0, rRNA inh HTS 5 and ERAP1 HTS inh 4.
For COc1ccc(S(=O)(=O)N(C)C[C@@H]2Oc3ccc(NC(=O)Nc4ccc(C(F)(F)F)cc4)cc3C(=O)N([C@@H](C)CO)C[C@@H]2C)cc1 the results were Cneo AK release 0, Env fusion inh 67*[16.7 µM], PGC1a acetyl inh 5, FGF22 binding 0, rRNA inh HTS -1 and ERAP1 HTS inh -1.

Screens deposited in PubChem BioAssay by Broad Institute.
